# In ChEMBL document CHEMBL5252510, “A Novel Potent Oral Series of VEGFR2 Inhibitors Abrogate Tumor Growth by Inhibiting Angiogenesis” (J Med Chem, 2016):
# pIC50: −log10 of the molar value. The source made the active and inactive calls. The calls are words filed in the database; no cut-off is given here.
# Columns and labels:
# [1] = target: Insulin-like growth factor 1 receptor (Homo sapiens, UniProt P08069); assay: Inhibition of IGF1R (unknown origin) autophosphorylation expressed in […] by ELISA-based assay; type: cell-based
# Method in brief: (§1)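 Cells were stimulated with the respective ligand. Receptor tyrosine kinase autophosphorylation in the presence of compound was quantified by ELISA.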
# [2] = Clearance in OFA rat at 2.5 mg/kg, iv measured upto 24 hrs by HPLC/UV analysis; type: ADME, organism-based; details: in vivo
# Method in brief: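 Catheters were placed in the femoral artery and vein of female OFA rats, followed by 96 h recovery. IV doses went into the femoral vein: 2.5 mg/kg in ethanol/dimethylisosorbide/PEG400/5 % glucose (10/15/35/40), or 1 mg/kg in NMP/PEG200 (30:70). Plasma samples at 5, 15, 30 min and 1, 2, 4, 6, 8, 24 h. Parameters reported over 24 h. n=2–4.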
# [3] = target: T1, Vascular endothelial growth factor receptor 2 (Homo sapiens, UniProt P35968); assay: Inhibition of human recombinant GST-fused VEGFR2 kinase domain transphosphorylation expressed in baculovirus expression system using poly-Glu-Tyr (4:1) as substrate measured after 10 mins in presence of gamma-[33P]-ATP by scintillation counting analysis
# [4] = target: T2, Proto-oncogene tyrosine-protein kinase receptor Ret (Homo sapiens, UniProt P07949); assay: Inhibition of human recombinant GST-fused RET expressed in baculovirus expression system using poly-Glu-Tyr (4:1) as substrate measured after 10 mins in presence of gamma-[33P]-ATP by scintillation counting analysis
# Method in brief: (§2)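 GST-fused kinase domains were expressed in baculovirus and purified on glutathione-Sepharose. 10 min at ambient temperature, stopped with EDTA. Filter binding and scintillation counting. IC50 by linear regression of percent inhibition.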
# [5] = Antitumor activity against rat BN472 cell implanted in Brown-Norway rat assessed as tumor growth inhibition by measuring T/C ratio at 3 mg/kg, po qd measured upto 14 days; type: functional; details: time <= 14 day
# Method in brief: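 Female Brown-Norway rats (160-180 g) given 3 mm³ BN472 tumor fragments in mammary fat pads; at about 200 mm², randomized into groups of 7-8 and dosed orally with compound or PEG300 vehicle over 14 days; tumor growth followed, T/C computed; significance by 2-way RM-ANOVA.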
# [6] = target: T1, Vascular endothelial growth factor receptor 2; assay: Inhibition of VEGF-induced human VEGFR2 autophosphorylation transfected in CHO cells measured after 2 hrs by chemiluminescence assay; type: cell-based
# [7] = Oral bioavailability in OFA rat at 25 mg/kg measured upto 24 hrs by HPLC/UV analysis; type: ADME, organism-based; details: in vivo
# Method in brief: (§3)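 Female OFA rats, femoral artery/vein catheterized and recovered 96 h. Oral gavage of a micronized suspension in 0.5 % carboxymethyl cellulose at 25 or 3 mg/kg. Bioavailability taken against femoral-vein iv dosing. Plasma sampled 5 min–24 h (9 time points).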
# [8] = target: Mast/stem cell growth factor receptor Kit (Homo sapiens, UniProt P10721, K642E); assay: Inhibition of KIT K642E mutant (unknown origin) autophosphorylation expressed in human GIST882 cells by ELISA-based assay; type: cell-based; method in brief: as §1
# [9] = target: Epidermal growth factor receptor (Homo sapiens, UniProt P00533); assay: Inhibition of EGFR (unknown origin) autophosphorylation expressed in human A-431 cells by ELISA-based assay; type: cell-based; method in brief: as §1
# [10] = target: Platelet-derived growth factor receptor beta (Homo sapiens, UniProt P09619); assay: Inhibition of PDGFR (unknown origin) autophosphorylation expressed in mouse BALB/3T3 clone A31 cells by ELISA-based assay; type: cell-based; method in brief: as §1
# [11] = target: T1, Vascular endothelial growth factor receptor 2; assay: Inhibition of VEGF-induced human VEGFR2 autophosphorylation expressed in HUVEC cells measured after 2 hrs by chemiluminescence assay; type: cell-based
# [12] = target: Angiopoietin-1 receptor (Homo sapiens) (UniProt Q02763); assay: Inhibition of human recombinant GST-fused TIE2 expressed in baculovirus expression system using poly-Glu-Tyr (4:1) as substrate measured after 10 mins in presence of gamma-[33P]-ATP by scintillation counting analysis; method in brief: as §2
# [13] = target: Serine/threonine-protein kinase B-raf (Homo sapiens) (UniProt P15056); assay: Inhibition of human recombinant GST-fused BRAF expressed in baculovirus expression system using poly-Glu-Tyr (4:1) as substrate measured after 10 mins in presence of gamma-[33P]-ATP by scintillation counting analysis; method in brief: as §2
# [14] = target: T2, Proto-oncogene tyrosine-protein kinase receptor Ret; assay: Inhibition of RET (unknown origin) autophosphorylation expressed in mouse NIH3T3 cells by ELISA-based assay; type: cell-based; method in brief: as §1
# [15] = Half life in Sprague-Dawley rat at 50 mg/kg, po measured upto 24 hrs by HPLC/UV analysis; type: ADME, organism-based; details: in vivo
# Method in brief: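 Female Sprague Dawley rats, 8 weeks old, catheterized. Oral suspension in 0.5 % carboxymethyl cellulose at 50 mg/kg, n=3. Bioavailability taken against 3 mg/kg iv. Plasma sampled 5 min–24 h. Cmax and AUC(0–∞) dose-normalized.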
# BN472 cell = assay: Induction of apoptosis in rat BN472 cell implanted in Brown-Norway rat assessed as effect on caspase 3 level at 3 mg/kg, po qd measured upto 14 days by microscopic analysis; type: functional, organism-based; details: time <= 14.0 day
# Method in brief: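 BN472 fragments were grown in mammary fat pads of female Brown-Norway rats and dosed orally for 14 days. Hoechst dye was given i.v. 2 min before sacrifice. Excised tumors were cut as 10 micron frozen sections, blocked with 10 % normal goat serum/0.1 % Triton X-100 and stained with rabbit anti-rat caspase 3 (1:10), then a TRITC or FITC secondary. Read by fluorescence microscopy.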
# Mus musculus [16] = assay: Anti-angiogenesis activity in FVB mouse model assessed as inhibition of VEGF-induced tissue TIE-2 level at 0.3 mg/kg, po qd treated for 4 to 6 hrs prior to chamber implantation and continuing for 4 days measured after 24 hrs post last dose by ELISA analysis; type: functional, organism-based; details: time 5.0 day
# Method in brief: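 Female FVB mice (18-20 g), porous chambers with VEGF (2 μg/mL) in 0.8 % w/v agar containing heparin 20 U/mL implanted s.c. in flank; compound p.o. once daily in 100 % PEG200 (5 mL/kg) from 4-6 h before implantation for 4 days; tissue removed 24 h after last dose, weighed, lysate assayed for TIE-2 by sandwich ELISA; n=6 per dose, mean ± SEM.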
# Mus musculus [17] = organism: Mus musculus; assay: Antiangiogenic activity in C57BL/6jNpa mouse harbouring mouse B16-BL6 cells assessed as reduction in K-trans level by measuring T/C ratio measured after 3 days by DCE-MRI assay; type: functional; details: time 3 day
# Method in brief: (§4)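 C57BL/6JNpa mice bearing B16/BL6 cervical lymph-node metastases, at least 8 per group, anaesthetized and given contrast agent; DCE-MRI Ktrans and iAUEC (permeability) and Vp (plasma volume) measured before and again after daily treatment; change per mouse recorded, mean ± SEM, one-way ANOVA with Holm-Sidak comparisons versus vehicle.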
# Mus musculus [18] = organism: Mus musculus; assay: Antiangiogenic activity in C57BL/6jNpa mouse harbouring mouse B16-BL6 cells assessed as reduction in iAUEC level by measuring T/C ratio measured after 3 days by DCE-MRI assay; type: functional; details: time 3 day; method in brief: as §4
# [19] = Oral bioavailability in OFA rat at 3 mg/kg measured upto 24 hrs by HPLC/UV analysis; type: ADME, organism-based; details: in vivo; method in brief: as §3
compound,measurement,setting,value
Nc1nccc(Oc2ccc3c(C(=O)Nc4cccc(C(F)(F)F)c4)cccc3c2)n1,pIC50,[1],< 6.30
same,clearance,[2],11 mL/min/kg
same,pIC50,[3],8.05
same,inhibition,[4],Active
same,T/C,[5],35.5
same,pIC50,[6],8.38
same,bioavailability,[7],35%
same,pIC50,[8],7.52
same,pIC50,[9],< 6.30
same,pIC50,[10],7.52
same,pIC50,[11],8.54
same,inhibition,[12],Active
same,inhibition,[13],Active
same,pIC50,[14],7.52
Nc1cc(Oc2ccc3c(C(=O)Nc4cccc(C(F)(F)F)c4)cccc3c2)ncn1,half-life,[15],10.1 h
Nc1nccc(Oc2ccc3c(C(=O)Nc4ccc(F)c(C(F)(F)F)c4)cccc3c2)n1,Activity,BN472 cell,Active
same,Activity,Mus musculus [16],Active
same,T/C,[5],5.6
same,half-life,[15],4.5 h
same,T/C,Mus musculus [17],0.39
same,T/C,Mus musculus [18],0.34
O=C(Nc1cccc(C(F)(F)F)c1)c1cccc2cc(Oc3cc(CO)ncn3)ccc12 [BFH-772],pIC50,[1],< 6.30
same,Activity,Mus musculus [16],Active
same,bioavailability,[19],46%
same,pIC50,[3],8.57
same,inhibition,[4],Active
same,pIC50,[6],8.34
same,pIC50,[8],7.52
same,pIC50,[9],< 6.30
same,pIC50,[10],7.52
same,pIC50,[11],8.52
same,inhibition,[12],Active
same,inhibition,[13],Active
same,pIC50,[14],7.52
